Results from different studies.
Compare with care: the assays were run in different laboratories.
Target: Serine/threonine-protein kinase TBK1 (TBK1, Homo sapiens, UniProt Q9UHD2)
Sequence (Q9UHD2 1-729, as in one of the studies): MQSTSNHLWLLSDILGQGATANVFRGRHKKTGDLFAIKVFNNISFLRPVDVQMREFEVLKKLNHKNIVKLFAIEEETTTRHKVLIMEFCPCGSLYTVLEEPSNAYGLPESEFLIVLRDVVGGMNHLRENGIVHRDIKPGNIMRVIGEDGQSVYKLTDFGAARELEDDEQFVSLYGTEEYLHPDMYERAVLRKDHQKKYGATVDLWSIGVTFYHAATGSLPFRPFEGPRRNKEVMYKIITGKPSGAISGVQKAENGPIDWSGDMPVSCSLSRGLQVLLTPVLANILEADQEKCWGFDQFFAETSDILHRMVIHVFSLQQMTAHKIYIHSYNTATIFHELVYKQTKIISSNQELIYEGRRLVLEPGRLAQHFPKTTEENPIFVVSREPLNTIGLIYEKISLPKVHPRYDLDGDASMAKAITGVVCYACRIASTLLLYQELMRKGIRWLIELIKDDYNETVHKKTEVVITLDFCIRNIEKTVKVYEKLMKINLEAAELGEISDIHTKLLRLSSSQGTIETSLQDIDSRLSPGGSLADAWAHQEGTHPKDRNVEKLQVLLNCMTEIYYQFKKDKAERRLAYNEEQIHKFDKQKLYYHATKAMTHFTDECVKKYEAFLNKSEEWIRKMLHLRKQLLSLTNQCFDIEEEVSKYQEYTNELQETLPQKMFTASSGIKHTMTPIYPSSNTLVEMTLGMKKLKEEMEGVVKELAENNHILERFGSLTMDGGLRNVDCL

SMILES | assay | setting | measurement | value
CC#CC(=O)N1CCC[C@H]1c1nc(-c2ccc(C(=O)Nc3ccccn3)cc2)c2c(N)nccn12 | enzyme activity, inhibitor | 1 µM | inhibition | 5%
C[C@H]1CC[C@H](n2c3cnccc3c3cnc(Nc4ccc5c(n4)CCN(C(=O)CO)C5)nc32)CC1 | cell-free assay | 1 µM | remaining signal | 100%
CCCCC(=O)Nc1ccc(-c2ccc3ncn(CCC)c(=O)c3c2)cn1 | binding, competition with immobilised ligand | 0.5 µM | remaining binding | 100%
COc1ccc2[nH]c3c4[nH]c5ccc(OC)cc5c4c4c(c3c2c1)C(=O)NC4=O | binding | 1 µM | remaining binding | 59%
CC(C)S(=O)(=O)c1ccc2nccc(Nc3ccc4sc(C5CCCC5)nc4c3)c2c1 | enzyme activity, inhibitor | 1 µM | activity vs control | 114%
C=CC(=O)N1CCC([C@@H]2CCNc3c(C(N)=O)c(-c4ccc(Oc5ccccc5)cc4)nn32)CC1 | enzyme activity, inhibitor | 1 µM | inhibition | 15%
C#Cc1cc(-c2cc(Nc3nc(N[C@@H](C)c4ccc(F)cn4)ncc3Cl)n[nH]2)ccc1C=O | enzyme activity, inhibitor | 0.2 µM | inhibition | 5.56%
Cc1cc(O)c(-c2ccc([C@@H](C)CN(C)C)cc2)c2c1[nH]c(=O)c1sccc12 | enzyme activity, inhibitor | 0.1 µM | inhibition | -4.68%
